Results reported in ChEMBL document CHEMBL4609978, “Synthesis and evaluation of 2'-dihalo ribonucleotide prodrugs with activity against hepatitis C virus” (Bioorg Med Chem, 2020).
Values after ≈ are worked out from the molar mass of the structure shown.

Columns and labels:
[1] = Prodrug conversion in Beagle dog liver assessed as nucleotide triphosphate level at 5 mg/kg, po qd for 4 days and measured at 24 hrs post-last dose by LC-MS/MS analysis; type: ADME, organism-based, Canis lupus familiaris; conditions: in vivo
Hepatitis C virus [2] = assay: Antiviral activity against HCV genotype 1a H77 infected in human HuH7 replicon cells assessed as inhibition of viral replication after 3 days by luciferase reporter gene assay; type: functional, organism-based, Hepacivirus hominis; conditions: subtype 1a H77, Huh-7, 72 h
How it was run: (§1)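 Stable subgenomic replicon cell lines (genotype 1a-H77 or 1b-Con1) carrying a luciferase reporter; compounds added in DMEM with 5% FBS, cells incubated 3 days with or without compound, then lysed and luciferase activity read; EC50 from nonlinear regression fit to 4-parameter logistic equation.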

[3] = Prodrug conversion in Beagle dog liver assessed as increase in nucleotide triphosphate level at 5 mg/kg, po co-dosed with 5 mg/kg sofosbuvir measured after 4 hrs by LC-MS/MS analysis relative to sofosbuvir; type: ADME, organism-based, Canis lupus familiaris; conditions: in vivo
How it was run: (§2)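 Beagle dogs (3 per time point) given single oral prodrug 5 mg/kg in EtOH:PEG-400:Phosal 53 MCT (10:30:60, w/w), cassette-dosed with sofosbuvir 5 mg/kg as internal standard; liver biopsies at 4 or 24 h, flash frozen, triphosphate measured by LC-MS/MS.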

[4] = Stability in dog plasma assessed as parent compound remaining after 4 hrs; type: ADME, cell-free, Canis lupus familiaris; conditions: read-out: Stability
How it was run: (§3)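 Prodrug incubated 4 h at 37 °C in dog or human plasma; result given as percent parent remaining.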

Hepatitis C virus [5] = assay: Antiviral activity against HCV genotype 1b Con1 infected in human HuH7 replicon cells assessed as inhibition of viral replication after 3 days by luciferase reporter gene assay; type: functional, organism-based, Hepacivirus hominis; conditions: subtype 1b Con1, Huh-7, 72 h; how it was run: as §1
[6] = Unbound drug level in human plasma; type: ADME, cell-free
[7] = Intrinsic clearance in human hepatocytes; type: ADME, cell-based, Hepatocyte; conditions: read-out: CLH (converted)
[8] = Prodrug conversion in human primary hepatocytes assessed as nucleotide triphosphate level at 100 uM incubated for 4 hrs followed by compound wash-out for 20 hrs and measured following 4 hrs incubation period by LC-MS/MS analysis; type: ADME, cell-based, Hepatocyte
How it was run: (§4)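 Cryopreserved primary human hepatocytes plated ~55,000 viable cells/well on collagen, medium changed after 4–6 h to Williams E maintenance medium with Geltrex 0.35 mg/mL, overnight at 37 °C; prodrug 100 µM for 4 h, then washed; second plate held a further 20 h drug-free; cells washed with ice-cold HBSS, triphosphate measured by LC-MS/MS at 4 or 24 h.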

Hepatitis C virus [9] = assay: Antiviral activity against HCV genotype 1b Con1 over expressing CES1 infected in human HuH7 replicon cells assessed as inhibition of viral replication after 3 days by luciferase reporter gene assay; type: functional, organism-based, Hepacivirus hominis; conditions: subtype 1b Con1, Huh-7, 72 h
[10] = Unbound drug level in dog plasma; type: ADME, cell-free, Canis lupus familiaris
[11] = Prodrug conversion in Beagle dog liver assessed as nucleotide triphosphate level at 5 mg/kg, po co-dosed with 5 mg/kg sofosbuvir measured after 4 hrs by LC-MS/MS analysis; type: ADME, organism-based, Canis lupus familiaris; conditions: in vivo; how it was run: as §2
[12] = Prodrug conversion in Beagle dog liver assessed as nucleotide triphosphate level at 5 mg/kg, po administered as single dose measured after 4 hrs by LC-MS/MS analysis; type: ADME, organism-based, Canis lupus familiaris; conditions: in vivo
[13] = Stability in human plasma assessed as parent compound remaining after 4 hrs; type: ADME, cell-free; conditions: read-out: Stability; how it was run: as §3
[14] = Aqueous solubility of compound in pH 7.4 phosphate buffer; type: physicochemical
[15] = Intrinsic clearance in dog hepatocytes; type: ADME, cell-based, Canis lupus familiaris, Hepatocyte; conditions: read-out: CLH (converted)
[16] = Prodrug conversion in Beagle dog liver assessed as nucleotide triphosphate level at 5 mg/kg, po administered as single dose measured after 24 hrs by LC-MS/MS analysis; type: ADME, organism-based, Canis lupus familiaris; conditions: in vivo
[17] = Prodrug conversion in Beagle dog liver assessed as nucleotide triphosphate level at 1 mg/kg, po qd for 4 days co-dosed with 5 mg/kg sofosbuvir and measured at 24 hrs post-last dose by LC-MS/MS analysis; type: ADME, organism-based, Canis lupus familiaris; conditions: in vivo
How it was run: (§5)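 Beagle dogs (3 per time point) dosed orally once daily for 4 days with prodrug (1 or 5 mg/kg) in EtOH:PEG-400:Phosal 53 MCT (10:30:60, w/w) together with sofosbuvir 5 mg/kg; liver biopsy 24 h after final dose, flash frozen, triphosphate by LC-MS/MS.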

[18] = Prodrug conversion in Beagle dog liver assessed as nucleotide triphosphate level at 5 mg/kg, po co-dosed with 5 mg/kg sofosbuvir measured after 24 hrs by LC-MS/MS analysis; type: ADME, organism-based, Canis lupus familiaris; conditions: in vivo; how it was run: as §2
[19] = Prodrug conversion in human primary hepatocytes assessed as nucleotide triphosphate level at 100 uM incubated for 4 hrs and followed by compound washout for 20 hrs and measured following 24 hrs incubation period by LC-MS/MS analysis; type: ADME, cell-based, Hepatocyte; how it was run: as §4
[20] = Distribution coefficient, logD of compound by HT-LCMS analysis; type: physicochemical; conditions: octanol/water
[21] = Prodrug conversion in Beagle dog liver assessed as increase in nucleotide triphosphate level at 5 mg/kg, po co-dosed with 5 mg/kg sofosbuvir measured after 24 hrs by LC-MS/MS analysis relative to sofosbuvir; type: ADME, organism-based, Canis lupus familiaris; conditions: in vivo; how it was run: as §2
[22] = Prodrug conversion in human primary hepatocytes assessed as increase in nucleotide triphosphate level at 100 uM incubated for 4 hrs followed by compound wash-out for 20 hrs and measured following 4 hrs incubation period by LC-MS/MS analysis relative to sofosbuvir; type: ADME, cell-based, Hepatocyte
[23] = Prodrug conversion in Beagle dog liver assessed as nucleotide triphosphate level at 5 mg/kg, po qd for 4 days co-dosed with 5 mg/kg sofosbuvir and measured at 24 hrs post-last dose by LC-MS/MS analysis; type: ADME, organism-based, Canis lupus familiaris; conditions: in vivo; how it was run: as §5

Structure (SMILES) | Drug metabolism [1] | EC50 (Hepatitis C virus [2]) | remaining at 4 h [4] | EC50 (Hepatitis C virus [5]) | fraction unbound [6] | CLint scaled [7] | Drug metabolism [8] | EC50 (Hepatitis C virus [9]) | fraction unbound [10] | Drug metabolism [11] | Drug metabolism [12] | remaining at 4 h [13] | solubility [14] | CLint scaled [15] | Drug metabolism [16] | Drug metabolism [18] | Drug metabolism [19] | logD [20] | fold change (FC) [22] | other results
CCOC(=O)C(C)(C)N[P@](=O)(OC[C@H]1O[C@@H](n2ccc(=O)[nH]c2=O)[C@@](F)(Br)[C@@H]1O)Oc1ccccc1 | 8.18 µM | 259 nM | 100% | 434 nM | 0.473 | 132 mL/min/kg | 3600 µM | 69 nM | 0.317 | 7 µM | 43.3 µM | 98% | 519 µM (≈ 308 µg/mL) | 123 mL/min/kg | 42.7 µM | 6.64 µM | 736 µM | 2.86 | 30 to 40 | fold change (FC) [3]: 5 to 6; Drug metabolism [17]: 10.7 µM; fold change (FC) [21]: 5 to 6
CCOC(=O)C(C)(C)N[P@](=O)(OC[C@H]1O[C@@H](n2ccc(=O)[nH]c2=O)[C@](Cl)(Br)[C@@H]1O)Oc1ccccc1 | 2.89 µM | 644 nM | 86% | 952 nM | 0.24 | 268 mL/min/kg | 2818 µM | 154 nM | 0.133 | 15.03 µM | 8.83 µM | 100% | > 200 µM | 200 mL/min/kg | 2.1 µM | 5.44 µM | 203 µM | 3.11 | 30 to 40 | Drug metabolism [23]: 11.1 µM
